Data: ChEMBL document CHEMBL4265871, “Novel alkylated azoles as potent antifungals” (Eur J Med Chem, 2017)
In brackets after ≈: the same amount, converted by molar mass.

Tests used:
Nakaseomyces glabratus = experiment: Antifungal activity against Candida glabrata ATCC 2001 incubated for 48 hrs by modified CLSI M27-A3 protocol based method; format: functional; settings: ATCC 2001, 48 h
Pichia kudriavzevii = experiment: Antifungal activity against Candida krusei ATCC 6258 incubated for 48 hrs by modified CLSI M27-A3 protocol based method; format: functional; settings: ATCC 6258, 48 h
Method in brief: (§1)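 For C. albicans ATCC 10231, C. krusei ATCC 6258 and C. parapsilosis ATCC 22019, MIC-0 was read, meaning complete growth inhibition. For azole controls, MIC-2 (50% growth inhibition) was reported instead. Caspofungin and voriconazole were tested here; other controls came from earlier work.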

Candida albicans [1] = experiment: Antifungal activity against ITC and FLC-susceptible Candida albicans ATCC MYA-2876 incubated for 48 hrs by modified CLSI M27-A3 protocol based method; format: functional; settings: ATCC MYA-2876, 48 h
Method in brief: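 Because these Candida strains show trailing growth, MIC-2 was read, meaning 50% growth inhibition. Caspofungin and voriconazole were tested here; other controls came from earlier work.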

in vitro = settings: mouse, mouse erythrocytes
Candida albicans [2] = experiment: Antifungal activity against ITC and FLC-susceptible Candida albicans ATCC MYA-2310 incubated for 48 hrs by modified CLSI M27-A3 protocol based method; format: functional; settings: ATCC MYA-2310, 48 h
[3] = Toxicity in human A549 cells assessed as reduction in cell viability incubated for 24 hrs by resazurin dye based assay
Method in brief: (§2)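 Toxicity tested in the nucleated lines A549 and BEAS-2B to give EC50 values. Selectivity index is EC50 against the mammalian line divided by the MIC against a given fungal strain.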

Candida albicans [4] = experiment: Antifungal activity against Candida albicans ATCC 64124 incubated for 48 hrs by modified CLSI M27-A3 protocol based method; format: functional; settings: ATCC 64124, 48 h
[5] = Hemolytic activity in mouse erythrocytes assessed as hemolysis level at 3.9 ug/ml incubated for 1 hr at 37 degC; format: ADME, cell-based, Erythrocyte; settings: read-out: Activity
Method in brief: (§3)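 Mouse erythrocytes incubated 1 h at 37 °C with test agents over 1.95 to 125 µg/mL. Percent lysis is read for each concentration.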

Candida albicans [6] = experiment: Effect on sterol composition in Candida albicans ATCC 10231 assessed as ergosterol level at 0.125 ug/mL incubated for 10 mins by GC-MS analysis (reference value: 91.15%)
Candida albicans [7] = experiment: Effect on sterol composition in Candida albicans ATCC 10231 assessed as unknown sterol level at 0.125 ug/mL incubated for 10 mins by GC-MS analysis (reference value: 1.88 to 2.78%)
Candida albicans [8] = experiment: Effect on sterol composition in Candida albicans ATCC 64124 assessed as eburicol level at 1.95 ug/mL incubated for 10 mins by LC-MS analysis (reference value: 6.28%)
[9] = Hemolytic activity in mouse erythrocytes assessed as hemolysis level at 1.95 ug/ml incubated for 1 hr at 37 degC; format: ADME, cell-based, Erythrocyte; settings: read-out: Activity; method in brief: as §3
Candida albicans [10] = experiment: Antifungal activity against ITC and FLC-resistant Candida albicans ATCC MYA-90819 incubated for 48 hrs by modified CLSI M27-A3 protocol based method; format: functional; settings: ATCC MYA-90819, 48 h
[11] = Hemolytic activity in mouse erythrocytes assessed as hemolysis level at 7.8 ug/ml incubated for 1 hr at 37 degC; format: ADME, cell-based, Erythrocyte; settings: read-out: Activity; method in brief: as §3
[12] = Hemolytic activity in mouse erythrocytes assessed as hemolysis level at 125 ug/ml incubated for 1 hr at 37 degC; format: ADME, cell-based, Erythrocyte; settings: read-out: Activity; method in brief: as §3
Candida parapsilosis = experiment: Antifungal activity against Candida parapsilosis ATCC 22019 incubated for 48 hrs by modified CLSI M27-A3 protocol based method; format: functional; settings: Lodderomyces parapsilosis, ATCC 22019, 48 h; method in brief: as §1
[13] = Hemolytic activity in mouse erythrocytes assessed as hemolysis level at 15.6 ug/ml incubated for 1 hr at 37 degC; format: ADME, cell-based, Erythrocyte; settings: read-out: Activity; method in brief: as §3
Candida albicans [14] = experiment: Effect on sterol composition in Candida albicans ATCC 64124 assessed as lanosterol level at 1.95 ug/mL incubated for 10 mins by LC-MS analysis (reference value: 29.38%)
[15] = Hemolytic activity in mouse erythrocytes assessed as hemolysis level at 31.3 ug/ml incubated for 1 hr at 37 degC; format: ADME, cell-based, Erythrocyte; settings: read-out: Activity; method in brief: as §3
Candida albicans [16] = experiment: Effect on sterol composition in Candida albicans ATCC 64124 assessed as ergosterol level at 1.95 ug/mL incubated for 10 mins by LC-MS analysis (reference value: 54.72%)
Candida albicans [17] = experiment: Effect on sterol composition in Candida albicans ATCC 10231 assessed as lanosterol level at 0.125 ug/mL incubated for 10 mins by GC-MS analysis (reference value: 4.17%)
Candida albicans [18] = experiment: Effect on sterol composition in Candida albicans ATCC 64124 assessed as unknown sterol level at 1.95 ug/mL incubated for 10 mins by LC-MS analysis (reference value: 2.67 to 6.98%)
[19] = Toxicity in human BEAS2B cells assessed as reduction in cell viability incubated for 24 hrs by resazurin dye based assay; settings: BEAS-2B cells; method in brief: as §2

OC(Cn1cncn1)(Cn1cncn1)c1ccc(F)cc1F [FLUCONAZOLE]
MIC50 (Nakaseomyces glabratus): > 102 µM | MIC50 (Pichia kudriavzevii): > 102 µM | MIC50 (Candida albicans [1]): 50.9 µM (≈ 15.6 µg/mL) | hemolysis at 1 h, 62.5 ug/ml (in vitro): 2.7% | MIC50 (Candida albicans [2]): > 408 µM | EC50 at 24 h [3]: > 62.5 µg/mL | MIC50 (Candida albicans [4]): > 408 µM | hemolysis at 1 h, 3.9 ug/ml [5]: 0% | Activity (Candida albicans [6]): 93.79% | Activity (Candida albicans [7]): 1.12 - 1.25% | Activity (Candida albicans [8]): 11.61% | hemolysis at 1 h, 1.95 ug/ml [9]: 0% | MIC50 (Candida albicans [10]): > 408 µM | hemolysis at 1 h, 7.8 ug/ml [11]: 0% | hemolysis at 1 h, 125 ug/ml [12]: 13.4% | MIC50 (Candida parapsilosis): 6.4 µM (≈ 1.96 µg/mL) | hemolysis at 1 h, 15.6 ug/ml [13]: 0% | Activity (Candida albicans [14]): 30.59% | hemolysis at 1 h, 31.3 ug/ml [15]: 7.5% | Activity (Candida albicans [16]): 48.03% | Activity (Candida albicans [17]): 3.81% | Activity (Candida albicans [18]): 0.02 - 9.75% | EC50 at 24 h [19]: > 62.5 µg/mL
